From ChEMBL document CHEMBL1125728, “Dopamine autoreceptor agonists as potential antipsychotics. 2. (Aminoalkoxy)-4H-1-benzopyran-4-ones” (J Med Chem, 1991) come the findings set out here.

One assay deals with D(1A) dopamine receptor (Rattus norvegicus, UniProt P18901). The experiment in a line: Compound was tested for its inhibitory effect on the binding profile in Dopamine receptor D1 using [3H]flupenthixol in rat brain. It is filed as tissue-based. Put shortly: (§1)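 Rat brain receptor binding with the stated radioligands. IC50 obtained by nonlinear regression from four to five concentrations. [3H]flupenthixol and [3H]N-propylnorapomorphine values come from four independent determinations each, and the [3H]haloperidol value from two experiments. Remaining ligands were determined once.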
Chain of D(1A) dopamine receptor (P18901 whole entry): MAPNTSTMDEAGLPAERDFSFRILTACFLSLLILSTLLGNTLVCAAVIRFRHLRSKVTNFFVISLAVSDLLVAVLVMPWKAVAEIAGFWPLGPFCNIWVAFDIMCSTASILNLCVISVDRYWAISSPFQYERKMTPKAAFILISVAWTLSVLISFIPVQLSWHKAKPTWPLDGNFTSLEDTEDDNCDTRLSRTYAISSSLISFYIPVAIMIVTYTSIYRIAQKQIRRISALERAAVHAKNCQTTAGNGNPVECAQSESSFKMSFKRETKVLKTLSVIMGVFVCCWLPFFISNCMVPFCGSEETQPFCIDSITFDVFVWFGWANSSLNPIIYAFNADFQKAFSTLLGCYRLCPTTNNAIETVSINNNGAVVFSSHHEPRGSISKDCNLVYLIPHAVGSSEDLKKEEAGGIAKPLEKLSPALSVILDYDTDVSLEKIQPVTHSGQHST

Assay [1] concerns Rattus norvegicus. The experiment in a line: Percentage of rats showing signs of stereotyped behavior at 17 mg/kg peroral dose and followed 1 hr later by 10 mg/kg sc of SKF-38393 and animals observed for 60 min postdose before being. It is filed as functional. In a few lines:
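Part 2: oral dose given to naive rats, six per dose, followed 1 h later by SKF 38393 (10 mg/kg sc). Stereotypy (repetitive rearing, head-swaying, sniffing, licking, gnawing lasting ≥5 s) rated over 60 min. Reported as percent of rats affected.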

For assay [2], the system named is Rattus norvegicus. The experiment in a line: Effect on DOPA accumulation level at an intraperitoneal dose of 30 mg/kg in rat. The assay is classed as functional.
Another assay addresses D(2) dopamine receptor (Rattus norvegicus, UniProt P61169). The experiment in a line: Compound was tested for its inhibitory effect on the binding profile in Dopamine receptor D2 using [3H]haloperidol in rat brain. It is filed as tissue-based. Put shortly: as §1
Assay [3] addresses Dopamine receptor. The experiment in a line: Compound was tested for inhibitory binding activity against Dopamine receptor in rat striatal membranes using [3H]HAL as the radioligand. The assay is classed as cell membranes, Striatum, Membrane. Put shortly:
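[3H]Haloperidol displacement from rat striatal DA receptors, run in duplicate. IC50 obtained by nonlinear regression from four to five concentrations.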

The test system of assay [4] is Rattus norvegicus. The experiment in a line: Compound tested for % reversal of DOPA accumulation at an intraperitoneal dose of 30 mg/kg. The assay is classed as functional. In a few lines: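 Rats dosed 1 h before sacrifice, with GBL (750 mg/kg ip) at 30 min and NSD 1015 (100 mg/kg ip) at 25 min before sacrifice. Striatal DOPA measured by HPLC with electrochemical detection. Value is percent reversal of the GBL-induced DOPA rise.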

Assay [5] concerns the target T1, Adrenergic receptor alpha-2 (Rattus norvegicus, UniProt P22086+P19328+P22909).
T1 sequence (P22086 whole entry): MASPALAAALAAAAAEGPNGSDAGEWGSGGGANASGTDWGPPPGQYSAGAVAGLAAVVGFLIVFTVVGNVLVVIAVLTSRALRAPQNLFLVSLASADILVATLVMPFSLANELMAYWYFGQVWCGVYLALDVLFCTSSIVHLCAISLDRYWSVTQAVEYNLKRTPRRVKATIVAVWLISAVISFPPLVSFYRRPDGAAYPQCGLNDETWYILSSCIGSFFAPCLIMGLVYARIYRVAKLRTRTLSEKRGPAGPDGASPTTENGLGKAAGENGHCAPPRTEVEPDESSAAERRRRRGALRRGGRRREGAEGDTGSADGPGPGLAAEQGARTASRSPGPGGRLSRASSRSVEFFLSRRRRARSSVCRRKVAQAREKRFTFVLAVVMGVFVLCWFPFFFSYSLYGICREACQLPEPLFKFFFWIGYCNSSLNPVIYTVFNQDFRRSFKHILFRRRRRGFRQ
T1 sequence (P19328 whole entry): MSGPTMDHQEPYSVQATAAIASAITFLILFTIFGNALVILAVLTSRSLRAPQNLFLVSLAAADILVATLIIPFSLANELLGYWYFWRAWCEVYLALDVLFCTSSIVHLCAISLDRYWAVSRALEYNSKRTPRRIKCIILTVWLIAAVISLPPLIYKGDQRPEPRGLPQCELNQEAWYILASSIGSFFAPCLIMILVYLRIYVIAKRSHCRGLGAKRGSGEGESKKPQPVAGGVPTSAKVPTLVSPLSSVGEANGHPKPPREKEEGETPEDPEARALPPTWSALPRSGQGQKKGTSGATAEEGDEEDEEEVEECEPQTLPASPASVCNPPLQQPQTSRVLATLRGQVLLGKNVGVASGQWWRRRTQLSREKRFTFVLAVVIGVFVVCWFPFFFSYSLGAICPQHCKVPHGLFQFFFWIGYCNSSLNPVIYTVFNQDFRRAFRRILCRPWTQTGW
T1 sequence (P22909 whole entry): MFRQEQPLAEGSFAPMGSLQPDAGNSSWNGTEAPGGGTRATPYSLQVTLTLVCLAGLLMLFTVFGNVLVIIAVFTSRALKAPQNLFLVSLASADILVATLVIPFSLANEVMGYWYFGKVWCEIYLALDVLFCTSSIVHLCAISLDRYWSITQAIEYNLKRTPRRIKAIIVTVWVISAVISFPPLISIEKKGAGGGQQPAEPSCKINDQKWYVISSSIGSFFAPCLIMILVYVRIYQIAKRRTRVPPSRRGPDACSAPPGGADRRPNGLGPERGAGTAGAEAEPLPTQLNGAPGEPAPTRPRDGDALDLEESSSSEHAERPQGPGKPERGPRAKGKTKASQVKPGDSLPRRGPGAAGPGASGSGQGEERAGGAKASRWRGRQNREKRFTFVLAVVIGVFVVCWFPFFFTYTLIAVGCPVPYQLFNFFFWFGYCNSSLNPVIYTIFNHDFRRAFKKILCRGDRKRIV
The experiment in a line: Compound was tested for its inhibitory effect on the binding profile in Alpha-2 adrenergic receptor using [3H]p-aminoclonidine in rat brain. The assay is classed as tissue-based. In a few lines: as §1

Assay [6] relates to Rattus norvegicus. The experiment in a line: Compound tested for % inhibition of DA neuronal firing at an intraperitoneal dose of 2.5 mg/kg. To be noted: ip. It is filed as functional.
The test system of assay [7] is Rattus norvegicus. The experiment in a line: Percentage of rats showing signs of stereotyped behavior at 30 mg/kg peroral dose and animals observed for 60 min postdose. The note with it: route oral.
Assay [8] can be described thus: Compound tested for its liability for extrapyramidal side effects (EPS) in terms of no. of animals showing signs of EPS/no. of animals tested upon po administration at a dose of 80 mg/Kg; 0/3. It is filed as functional.
In assay [9] the target is Serotonin 2 (5-HT2) receptor (Rattus norvegicus, UniProt P30994+P08909+P14842). The experiment in a line: Compound was tested for its inhibitory effect on the binding profile in 5-hydroxytryptamine 2 receptor using [3H]spiroperidol in rat brain. It is filed as tissue-based. Put shortly: as §1
Assay [10] has as its target Dopamine receptor. The experiment in a line: Compound was tested for its inhibitory effect on the binding profile in Dopamine receptor using [3H]N-propylnorapomorphine in rat brain. It is filed as tissue-based. In a few lines:
as §1

The subject of another assay is Mus musculus. The experiment in a line: Inhibition of mouse intraperitoneally. To be noted: ip. It is filed as functional. In a few lines:
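Inhibition of exploratory locomotor activity, scored together with motor coordination (ataxia). ED50 generated from four to five doses, with 5–12 animals per dose.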

The nature of assay [11]: Compound was tested for its inhibition of Sidman avoidance after peroral administration in Squirrel monkeys. It is filed as functional. To be noted: po. In a few lines:
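Sidman avoidance in mature squirrel monkeys, oral dosing. ED50 ± SEM generated from three doses, four animals per dose.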

The subject of assay [12] is Rattus norvegicus. The experiment in a line: Compound tested for its effective dose to inhibit rat locomotor activity after sc administration of the compound. The assay is classed as functional. Put shortly:
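Rats dosed sc, with locomotor activity recorded for 30 min immediately after dosing. ED50 generated from four to five doses using 5–12 animals per dose, reported with ±95% confidence limits.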

The test system of assay [13] is Rattus norvegicus. The experiment in a line: Compound tested for its effect on reversal of 6-OHDA induced depression in rats after sc administration. The assay is classed as functional. In a few lines: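 Rats lesioned at least 1 month earlier with 6-OHDA (20 μg icv) plus pargyline (50 mg/kg ip) and desipramine (25 mg/kg ip), giving about 90% brain DA depletion. Drug given sc, then locomotor activity recorded for 30 min from dosing. ED200 estimated from three or four doses, six rats per dose.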

Chain of D(2) dopamine receptor (P61169 whole entry): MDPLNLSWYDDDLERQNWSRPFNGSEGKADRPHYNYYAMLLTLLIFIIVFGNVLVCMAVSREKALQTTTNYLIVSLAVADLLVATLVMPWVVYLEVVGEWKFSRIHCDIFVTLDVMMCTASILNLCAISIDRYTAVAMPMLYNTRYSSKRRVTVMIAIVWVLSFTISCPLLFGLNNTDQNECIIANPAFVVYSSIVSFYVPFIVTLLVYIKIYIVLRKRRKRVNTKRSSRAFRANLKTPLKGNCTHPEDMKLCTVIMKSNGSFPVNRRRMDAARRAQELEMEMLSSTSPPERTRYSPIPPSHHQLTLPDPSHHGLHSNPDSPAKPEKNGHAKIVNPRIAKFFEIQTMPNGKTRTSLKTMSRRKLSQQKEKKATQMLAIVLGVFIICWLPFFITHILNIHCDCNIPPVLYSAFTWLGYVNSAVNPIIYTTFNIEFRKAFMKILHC

One may read the IC50 as the concentration needed to halve the response being measured. High values mean lower potency, low ones higher potency. Broadly, the inhibition in vivo is the change of the read-out against control, counted positive when it falls. What is called ED50 is the midpoint of the dose-response relation. With `O=c1ccoc2cc(OCCCN3CCN(c4ccccn4)CC3)ccc12`, the IC50 was 21700 nM on D(1A) dopamine receptor; 1080 nM at D(2) dopamine receptor; 1000 nM at Dopamine receptor [3]; 2600 nM in assay [5]; 1000 nM in [9]; 59 nM at Dopamine receptor [10]. Also, the Animals with Rattus norvegicus [1] and in the assay with Rattus norvegicus [7] was 0% each time. In the assay on Rattus norvegicus [2], this compound registered a DOPA level of 0.28 µg/g. For the same compound, the Reversal in the assay on Rattus norvegicus [4] worked out at 100%. In the assay on Rattus norvegicus [6], this compound registered an inhibition in vivo at 2.5 mg/kg of 93%. The compound also displayed an EPS in assay [8] of 0. For the same compound, the ED50 was found to be 1.3 mg/kg with Mus musculus, 6 mg/kg in assay [11] and 0.58 mg/kg in the assay on Rattus norvegicus [12]. In addition, in the assay on Rattus norvegicus [13], the ED200 is greater than 5 mg/kg.
